Consider 17 compounds from ChEMBL document CHEMBL2434961, “Development of 3-phenyl-4,5,6,7-tetrahydro-1H-pyrazolo[4,3-c]pyridine derivatives as novel Mycobacterium tuberculosis pantothenate synthetase inhibitors” (Eur J Med Chem, 2013).

Converted amounts (≈) assume the structure as drawn. Some results are limits rather than exact numbers.

Test system in one data set: not listed separately
Put plainly: Cytotoxicity against mouse RAW264.7 cells assessed as inhibition of cell viability at 50 uM after 72 hrs by MTT assay relative to control. It counts as cell-based. Conditions: read-out: INH. The procedure, abridged:
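RAW 264.7 mouse macrophage cells exposed to compound at 50 µM for 72 h. Viability assessed by cellular conversion of MTT to formazan.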
As to `O=C(c1ccccc1)n1nc(-c2ccccc2)c2c1CCN(C(=S)Nc1ccc(F)cc1)C2`, the cytotoxicity at 72 h, 50 µM turned out to be 0.5%.
Still for that read-out and setting: to `O=C(C1CCCCC1)n1nc(-c2ccccc2)c2c1CCN(S(=O)(=O)c1cccs1)C2` belongs 8.1%; to `Cc1ccc(NC(=O)N2CCc3c(c(-c4ccccc4)nn3C(=O)C3CCCCC3)C2)cc1`, 15.1%; to `CC(=O)c1ccc(S(=O)(=O)N2CCc3c(c(-c4ccccc4)nn3C(=O)C3CCCCC3)C2)cc1`, 11.5%.
As to `Cc1ccc(S(=O)(=O)N2CCc3c(c(-c4ccccc4)nn3C(=O)C3CCCCC3)C2)cc1`, the cytotoxicity at 72 h, 50 µM turned out to be 0%.
On the same count and under the same terms, to `O=C(Nc1ccc([N+](=O)[O-])cc1)N1CCc2c(c(-c3ccccc3)nn2C(=O)C2CCCCC2)C1` belongs 14.9%; to `O=C(c1ccccc1)n1nc(-c2ccccc2)c2c1CCN(S(=O)(=O)c1cccs1)C2`, 6.8%.
The same measure, in the same setting: to `Cc1ccc(NC(=O)N2CCc3c(c(-c4ccccc4)nn3C(=O)c3ccccc3)C2)cc1` belongs 57.1%; to `COc1ccc(NC(=S)N2CCc3c(c(-c4ccccc4)nn3C(=O)C3CCCCC3)C2)cc1`, 9.5%.
For the compound `O=C(Nc1ccc(Br)cc1)N1CCc2c(c(-c3ccccc3)nn2C(=O)C2CCCCC2)C1`, the cytotoxicity at 72 h, 50 µM came out at 0%.
On the same count and under the same terms, to `O=C(C1CCCCC1)n1nc(-c2ccccc2)c2c1CCN(C(=S)Nc1ccc(F)cc1)C2` belongs 58.4%; to `O=C(Nc1ccc(Cl)cc1)N1CCc2c(c(-c3ccccc3)nn2C(=O)C2CCCCC2)C1`, 4%; to `CCOc1ccc(NC(=O)N2CCc3c(c(-c4ccccc4)nn3C(=O)C3CCCCC3)C2)cc1`, 4.9%.
On the same count and under the same terms, to `O=C(Nc1ccc(Cl)cc1)N1CCc2c(c(-c3ccccc3)nn2C(=O)c2ccccc2)C1` belongs 4.9%; to `CCOc1ccc(NC(=O)N2CCc3c(c(-c4ccccc4)nn3C(=O)c3ccccc3)C2)cc1`, 0%; to `O=C(NCc1ccccc1)N1CCc2c(c(-c3ccccc3)nn2C(=O)C2CCCCC2)C1`, 35.7%.
Consider `C=CCNC(=S)N1CCc2c(c(-c3ccccc3)nn2C(=O)c2ccccc2)C1`, for which the cytotoxicity at 72 h, 50 µM is 6%.

In another data set the test system is Mycobacterium tuberculosis. Put plainly: Antibacterial activity against Mycobacterium tuberculosis H37Rv ATCC 27294 assessed as growth inhibition after 28 days by agar dilution method. To be noted: H37Rv ATCC 27294, 672 h. It counts as functional. An outline of the steps: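 Two-fold serial dilutions incorporated into Middlebrook 7H11 agar with OADC, final 50 to 0.78 µg/mL. Inoculum of 1 mg/mL (wet weight) in 0.05% Tween 80 saline, diluted 10⁻² to ~10⁷ cfu/mL. 5 µL spotted per tube, incubated at 37 °C for 28 days. MIC is the lowest concentration giving complete growth inhibition.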
The MIC is the lowest concentration found to suppress growth. In the case of `O=C(c1ccccc1)n1nc(-c2ccccc2)c2c1CCN(C(=S)Nc1ccc(F)cc1)C2`, the MIC amounted to 110 µM (≈ 50 µg/mL).
Still for that read-out and setting: to `O=C(C1CCCCC1)n1nc(-c2ccccc2)c2c1CCN(S(=O)(=O)c1cccs1)C2` belongs 54.9 µM (≈ 25 µg/mL).
Same read-out and setting: in the case of `Cc1ccc(NC(=O)N2CCc3c(c(-c4ccccc4)nn3C(=O)C3CCCCC3)C2)cc1` it was 56.5 µM (≈ 25 µg/mL).
`CC(=O)c1ccc(S(=O)(=O)N2CCc3c(c(-c4ccccc4)nn3C(=O)C3CCCCC3)C2)cc1`: the minimum inhibitory concentration (MIC) amounted to 50.8 µM (≈ 25 µg/mL).
On the same count and under the same terms, to `Cc1ccc(S(=O)(=O)N2CCc3c(c(-c4ccccc4)nn3C(=O)C3CCCCC3)C2)cc1` belongs 53.9 µM (≈ 25 µg/mL).
As for `O=C(Nc1ccc([N+](=O)[O-])cc1)N1CCc2c(c(-c3ccccc3)nn2C(=O)C2CCCCC2)C1`, the MIC amounted to 52.8 µM (≈ 25 µg/mL).
As for `O=C(c1ccccc1)n1nc(-c2ccccc2)c2c1CCN(S(=O)(=O)c1cccs1)C2`, the MIC amounted to 55.6 µM (≈ 25 µg/mL).
On the same count and under the same terms, to `Cc1ccc(NC(=O)N2CCc3c(c(-c4ccccc4)nn3C(=O)c3ccccc3)C2)cc1` belongs 114 µM (≈ 49.8 µg/mL); to `COc1ccc(NC(=S)N2CCc3c(c(-c4ccccc4)nn3C(=O)C3CCCCC3)C2)cc1`, 102 µM (≈ 48.3 µg/mL).
On the same count and under the same terms, in the case of `O=C(Nc1ccc(Br)cc1)N1CCc2c(c(-c3ccccc3)nn2C(=O)C2CCCCC2)C1` it was 98.5 µM (≈ 50 µg/mL); in that of `O=C(C1CCCCC1)n1nc(-c2ccccc2)c2c1CCN(C(=S)Nc1ccc(F)cc1)C2`, 105 µM (≈ 48.7 µg/mL); in that of `O=C(Nc1ccc(Cl)cc1)N1CCc2c(c(-c3ccccc3)nn2C(=O)C2CCCCC2)C1`, 108 µM (≈ 50 µg/mL).
The same measure, in the same setting: in the case of `CCOc1ccc(NC(=O)N2CCc3c(c(-c4ccccc4)nn3C(=O)C3CCCCC3)C2)cc1` it was 106 µM (≈ 50 µg/mL); in that of `O=C(Nc1ccc(Cl)cc1)N1CCc2c(c(-c3ccccc3)nn2C(=O)c2ccccc2)C1`, 109 µM (≈ 50 µg/mL).
`CCOc1ccc(NC(=O)N2CCc3c(c(-c4ccccc4)nn3C(=O)c3ccccc3)C2)cc1`: the MIC is above 107 µM.
The same measure, in the same setting: to `O=C(NCc1ccccc1)N1CCc2c(c(-c3ccccc3)nn2C(=O)C2CCCCC2)C1` belongs 54.5 µM (≈ 24.1 µg/mL); to `C=CCNC(=S)N1CCc2c(c(-c3ccccc3)nn2C(=O)c2ccccc2)C1`, above 124 µM.

The target of another data set is T1, Pantothenate synthetase (Mycobacterium tuberculosis) (UniProt P9WIL5).
T1 sequence (whole entry): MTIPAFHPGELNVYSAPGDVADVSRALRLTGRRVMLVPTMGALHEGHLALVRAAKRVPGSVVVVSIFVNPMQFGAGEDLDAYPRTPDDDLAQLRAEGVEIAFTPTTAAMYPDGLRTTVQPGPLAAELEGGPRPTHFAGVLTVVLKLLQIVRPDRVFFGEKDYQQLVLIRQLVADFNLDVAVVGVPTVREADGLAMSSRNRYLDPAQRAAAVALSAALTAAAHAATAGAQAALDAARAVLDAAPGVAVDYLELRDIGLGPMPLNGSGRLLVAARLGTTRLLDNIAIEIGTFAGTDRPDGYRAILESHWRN
Put plainly: Inhibition of Mycobacterium tuberculosis pantothenate synthetase cloned in Escherichia coli BL21 (DE3) using ATP, beta-alanine, pantoic acid as substrate assessed as NAD+ production at 100 uM measured every 12 secs for 120 secs by spectrophotometric analysis relative to control.
Settings: not given
The procedure, abridged:
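Coupled assay linking AMP from β-alanine plus pantoate condensation to NADH oxidation via myokinase, pyruvate kinase and lactate dehydrogenase. Mix held NADH, pantoic acid, β-alanine, ATP, phosphoenolpyruvate and MgCl₂ in buffer; compound (100 µM) added; reaction started with PS. A340 read every 12 s for 120 s. % inhibition = 100 × (1 − (compound rate − background)/(full rate − background)).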
Usually inhibition stands for the percentage by which the read-out fell short of the control. With `O=C(c1ccccc1)n1nc(-c2ccccc2)c2c1CCN(C(=S)Nc1ccc(F)cc1)C2`, the inhibition came out at 43.5%.
Same read-out and setting: in the case of `O=C(C1CCCCC1)n1nc(-c2ccccc2)c2c1CCN(S(=O)(=O)c1cccs1)C2` it was 52%; in that of `Cc1ccc(NC(=O)N2CCc3c(c(-c4ccccc4)nn3C(=O)C3CCCCC3)C2)cc1`, 40.8%.
Still for that read-out and setting: to `CC(=O)c1ccc(S(=O)(=O)N2CCc3c(c(-c4ccccc4)nn3C(=O)C3CCCCC3)C2)cc1` belongs 39.2%; to `Cc1ccc(S(=O)(=O)N2CCc3c(c(-c4ccccc4)nn3C(=O)C3CCCCC3)C2)cc1`, 41.6%.
Same read-out and setting: to `O=C(Nc1ccc([N+](=O)[O-])cc1)N1CCc2c(c(-c3ccccc3)nn2C(=O)C2CCCCC2)C1` belongs 50.8%; to `O=C(c1ccccc1)n1nc(-c2ccccc2)c2c1CCN(S(=O)(=O)c1cccs1)C2`, 48.7%; to `Cc1ccc(NC(=O)N2CCc3c(c(-c4ccccc4)nn3C(=O)c3ccccc3)C2)cc1`, 49.4%.
Consider `COc1ccc(NC(=S)N2CCc3c(c(-c4ccccc4)nn3C(=O)C3CCCCC3)C2)cc1`, for which the inhibition came to 50.6%.
The same measure, in the same setting: in the case of `O=C(Nc1ccc(Br)cc1)N1CCc2c(c(-c3ccccc3)nn2C(=O)C2CCCCC2)C1` it was 50.5%.
On the same count and under the same terms, to `O=C(C1CCCCC1)n1nc(-c2ccccc2)c2c1CCN(C(=S)Nc1ccc(F)cc1)C2` belongs 49.2%; to `O=C(Nc1ccc(Cl)cc1)N1CCc2c(c(-c3ccccc3)nn2C(=O)C2CCCCC2)C1`, 54.7%; to `CCOc1ccc(NC(=O)N2CCc3c(c(-c4ccccc4)nn3C(=O)C3CCCCC3)C2)cc1`, 48.5%.
Turning to `O=C(Nc1ccc(Cl)cc1)N1CCc2c(c(-c3ccccc3)nn2C(=O)c2ccccc2)C1`, the inhibition was determined as 40.2%.
Still for that read-out and setting: in the case of `CCOc1ccc(NC(=O)N2CCc3c(c(-c4ccccc4)nn3C(=O)c3ccccc3)C2)cc1` it was 47.2%.
The same measure, in the same setting: to `O=C(NCc1ccccc1)N1CCc2c(c(-c3ccccc3)nn2C(=O)C2CCCCC2)C1` belongs 49.1%; to `C=CCNC(=S)N1CCc2c(c(-c3ccccc3)nn2C(=O)c2ccccc2)C1`, 41.7%.
